Laboratory results reported in ChEMBL document CHEMBL1152800, “Aza-analogue dibenzepinone scaffolds as p38 mitogen-activated protein kinase inhibitors: design, synthesis, and biological data of inhibitors with improved physicochemical properties” (J Med Chem, 2009).
In brackets after ≈: the same amount, converted by molar mass.

How the values were obtained:
[1] = target: Mitogen-activated protein kinase 14 (Homo sapiens, UniProt Q16539); assay: Inhibition of p38alpha MAPK by cell-free enzyme immunosorbent assay
Chain of Mitogen-activated protein kinase 14 (Q16539 whole entry): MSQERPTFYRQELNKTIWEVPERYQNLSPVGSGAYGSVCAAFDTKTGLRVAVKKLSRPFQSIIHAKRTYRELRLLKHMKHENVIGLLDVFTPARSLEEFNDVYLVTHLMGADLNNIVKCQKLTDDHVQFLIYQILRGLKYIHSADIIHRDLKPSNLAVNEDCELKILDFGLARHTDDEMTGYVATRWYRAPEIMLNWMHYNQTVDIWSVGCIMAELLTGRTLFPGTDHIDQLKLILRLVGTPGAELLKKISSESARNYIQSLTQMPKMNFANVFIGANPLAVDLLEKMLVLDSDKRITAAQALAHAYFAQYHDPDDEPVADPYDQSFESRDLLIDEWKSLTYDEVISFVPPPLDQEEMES

[2] = Aqueous solubility in HCl/H2O at pH 1; format: physicochemical
[3] = Lipophilicity, CHI in methanol by fast-gradient HPLC; format: physicochemical
Outline: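 Chromatographic hydrophobicity index measured by fast-gradient reversed-phase HPLC with methanol as organic modifier. The index is calculated from the compound's retention time. It approximates the volume percentage of methanol needed for equal distribution of the compound between mobile and stationary phases.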

Q: For `Nc1cc(F)ccc1Nc1ccc2c(c1)OCc1ccccc1C2=O`, which IC50 [1] is on record?
A: 0.04 µM

Q: Which results are given for `Nc1ccccc1Nc1ccc2c(c1)CCc1ccccc1C2=O`?
A: solubility [2]: < 10 µg/mL; CHI [3]: 82.6%

Q: With `Nc1ccccc1Nc1ccc2c(c1)OCc1ccccc1C2=O` as the compound, how does the CHI [3] read?
A: 75.2%

Q: What does the source list for `Nc1cc(F)ccc1Nc1ccc2c(c1)CCc1ccccc1C2=O`?
A: CHI [3]: 82.8%; IC50 [1]: 0.13 µM

Q: Which results are given for `Nc1ccccc1Nc1ccc2c(=O)c3cnccc3ccc2c1`?
A: CHI [3]: 71.4%; IC50 [1]: 1.95 µM

Q: With `Nc1ccccc1Nc1ccc2c(c1)CCc1cccnc1C2=O` as the compound, how does the CHI [3] read?
A: 65.8%

Q: And the IC50 [1]?
A: 0.44 µM

Q: For `Nc1ccccc1Nc1ccc2c(=O)c3cccnc3ccc2c1`, which CHI [3] is on record?
A: 73.4%

Q: What about the IC50 [1] of the same compound?
A: 1.08 µM

Q: Which CHI [3] does the source give for `O=c1c2ccc(Nc3ccc(F)cc3F)cc2ccc2ncccc12` here?
A: 82.9%

Q: What about the IC50 [1] of the same compound?
A: 0.33 µM

Q: Which results are given for `Nc1ccccc1Nc1ccc2c(c1)CCc1ncccc1C2=O`?
A: solubility [2]: 1200 µg/mL (≈ 3800 µM); CHI [3]: 73.9%; IC50 [1]: 0.31 µM

Q: What does the source list for `Nc1ccccc1Nc1ccc2c(c1)OCc1ncccc1C2=O`?
A: CHI [3]: 69%; IC50 [1]: 2.68 µM

Q: With `Nc1cc(F)ccc1Nc1ccc2c(c1)OCc1ncccc1C2=O` as the compound, how does the CHI [3] read?
A: 70.9%

Q: What about the IC50 [1] of the same compound?
A: 2.73 µM

Q: With `Nc1cc(F)ccc1Nc1ccc2c(c1)CCc1ncccc1C2=O` as the compound, how does the CHI [3] read?
A: 72.9%

Q: What about the IC50 [1] of the same compound?
A: 1.19 µM

Q: Which results are given for `O=C1c2ccccc2CCc2cc(Nc3ccc(F)cc3F)ccc21`?
A: solubility [2]: < 10 µg/mL; CHI [3]: 88.1%; IC50 [1]: 0.13 µM

Q: For `O=C1c2ccc(Nc3ccc(F)cc3F)cc2CCc2ncccc21`, which solubility [2] is on record?
A: 486 µg/mL (≈ 1440 µM)

Q: What about the CHI [3] of the same compound?
A: 81.2%

Q: And the IC50 [1]?
A: 0.24 µM

Q: With `O=c1c2ccccc2ccc2cc(Nc3ccc(F)cc3F)ccc12` as the compound, how does the CHI [3] read?
A: 88.7%

Q: What about the IC50 [1] of the same compound?
A: 2.53 µM

Q: What does the source list for `O=C1c2ccc(Nc3ccc(F)cc3F)cc2OCc2ncccc21`?
A: CHI [3]: 83.2%; IC50 [1]: 0.18 µM
